Published values collected from several papers.
Lines come from different studies, so protocols differ.
CYP3A7: Cytochrome P450 3A7 (CYP3A7, Homo sapiens, UniProt P24462)

Compound | target or system | assay | test system | setting | endpoint | result
Cc1ccnc2c1NC(=O)c1cccnc1N2C1CC1 | MT4 | cell growth or viability, MTT |  | 5 days | CC50 | > 4 µg/mL
N#Cc1cnn2c(Nc3cn(CCN4CCOCC4)cn3)cc(Nc3cccc(-n4cnnc4)c3)nc12 |  | metabolic stability | male CD-1 mouse, liver microsomes | 5 µM, 30 min, pH 7.4 | compound remaining | 81%
Cc1ccc(Cn2cc(C(=O)NN)c(=O)c3cc(Oc4ccccc4)ccc32)cc1 |  | metabolic stability | male rat, liver microsomes | 1 µM, 30 min | compound remaining | > 99%
N#Cc1cnn2c(NC3CC(F)(F)C3)cc(Nc3cccc(-n4cnnc4)c3)nc12 |  | metabolic stability | male CD-1 mouse, liver microsomes | 5 µM, 30 min, pH 7.4 | compound remaining | 75%
COc1c(-c2ccc3cc(NS(C)(=O)=O)ccc3c2)cc(-n2ccc(=O)[nH]c2=O)cc1C(C)(C)C | CYP3A7 | enzyme activity, inhibitor, fluorescence |  | 20 µM, 10 min, pH 7.4 | inhibition | ≥ 50%
N#C[C@@]12C[C@@H]1[C@@H](n1cnc3c(N[C@@H](C4CCC4)C4CC4)nc(I)nc31)[C@H](O)[C@@H]2O |  | metabolic stability | rat, liver microsomes | 1 h | compound remaining | 72.9%
Cc1cnc(C(=O)N[C@H]2CCCCC/C=C\[C@@H]3C[C@@]3(C(=O)NS(=O)(=O)C3CC3)NC(=O)[C@@H]3C[C@@H](Oc4nc5ccccc5c5ccccc45)CN3C2=O)cn1 | CYP3A7 | enzyme activity, inhibitor |  | pH 7.4, with preincubation | KI (inactivation) | 4.66 µM
O=[N+]([O-])c1ccc(/C=N/c2c(-c3ccccc3)nc3ccc(Cl)cn23)cc1 | MT4 | cell growth or viability, MTT |  | 5 days | CC50 | > 125 µg/mL
N#Cc1cnn2c(NC3CC3)cc(Nc3cc(-n4cnnc4)ccc3F)nc12 |  | metabolic stability | male CD-1 mouse, liver microsomes | 5 µM, 30 min, pH 7.4 | compound remaining | 100%
COC(=O)N[C@H](C(=O)N1CC2(CC2)C[C@H]1c1ncc(-c2ccc3c(c2)C(F)(F)c2cc(-c4ccc5nc([C@@H]6[C@H]7CC[C@H](C7)N6C(=O)[C@@H](NC(=O)OC)C(C)C)[nH]c5c4)ccc2-3)[nH]1)C(C)C | CYP3A7 | enzyme activity, inhibitor, fluorescence |  | 20 µM, 10 min, pH 7.4 | inhibition | ≥ 50%
O=c1[nH]cnc2c1ncn2[C@H]1CC[C@@H](CO)O1 | MT4 | cell growth or viability, MTT |  | 5 days | CC50 | > 50 µg/mL
N#Cc1cnn2c(NC3CC3)cc(Nc3ccc(N4CCC[C@H](N)C4)c(-n4cnnc4)c3)nc12 |  | metabolic stability | male CD-1 mouse, liver microsomes | 5 µM, 30 min, pH 7.4 | compound remaining | 98%
